Measured values from ChEMBL document CHEMBL1126834, “Chemistry, binding affinities, and behavioral properties of a new class of "antineophobic" mitochondrial DBI receptor complex (mDRC) ligands” (J Med Chem, 1993).

How the values were obtained:
Cannabinoid receptor 1 = Cannabinoid receptor 1 (Rattus norvegicus, UniProt P20272); assay: Inhibitory activity, measured by displacement [3H]CP-55940 from cannabinoid receptor (CB1) in rat brain; assay type: tissue-based
[1] = Inhibitory activity at GABA B receptor, measured by the ability to displace [3H]baclofen from GABA B receptor in rat brain; assay type: tissue-based
[2] = biological target: GABA-A receptor; anion channel; assay: Inhibitory activity at GABA A receptor, measured by the ability to displace [35S]TBPS from GABA A receptor in rat brain; assay type: tissue-based
[3] = biological target: GABA-A receptor; anion channel; assay: Inhibitory activity at GABA A receptor, measured by the ability to displace [3H]GABA from GABA A receptor in rat brain; assay type: tissue-based
[4] = biological target: GABA-A receptor; anion channel; assay: Inhibitory activity at GABA A receptor, measured by the ability to displace [3H]flumazenil from GABA A receptor in rat brain; assay type: tissue-based
[5] = biological target: GABA-A receptor; anion channel; assay: Inhibitory activity at GABA A receptor, measured by the ability to displace [3H]zolpidem from GABA A receptor in rat brain; assay type: tissue-based
Rattus norvegicus [6] = assay: Tested for antineophobic activity using the elevated plus maze test administered at 58 umol/kg perorally in rats; assay type: functional
[7] = biological target: T1, Gastrin/cholecystokinin type B receptor (Rattus norvegicus, UniProt P30553); assay: Inhibitory activity by measuring its ability to displace [3H]L-365260 from cholecystokinin receptor in rat brain; assay type: tissue-based
T1 sequence (P30553 whole entry): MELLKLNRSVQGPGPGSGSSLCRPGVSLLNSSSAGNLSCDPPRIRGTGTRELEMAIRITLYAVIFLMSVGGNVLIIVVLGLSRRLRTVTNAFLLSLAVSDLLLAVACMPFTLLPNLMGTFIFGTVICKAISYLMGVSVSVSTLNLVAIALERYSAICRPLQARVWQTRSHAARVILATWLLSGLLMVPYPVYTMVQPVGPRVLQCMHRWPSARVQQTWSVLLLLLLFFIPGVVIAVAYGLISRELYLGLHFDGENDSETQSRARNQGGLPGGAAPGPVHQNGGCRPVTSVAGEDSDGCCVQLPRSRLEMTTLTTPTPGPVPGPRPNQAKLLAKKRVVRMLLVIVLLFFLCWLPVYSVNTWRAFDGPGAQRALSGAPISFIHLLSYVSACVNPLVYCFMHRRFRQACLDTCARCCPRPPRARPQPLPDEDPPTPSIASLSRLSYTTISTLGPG

[8] = biological target: Adrenergic receptor alpha; assay: Inhibitory activity by measuring its ability to displace [3H]WB-4101 from alpha-adrenergic receptor in rat brain; assay type: tissue-based
[9] = biological target: Adrenergic receptor alpha; assay: Inhibitory activity by measuring its ability to displace [3H]clonidine from alpha-adrenergic receptor in rat brain; assay type: tissue-based
Adrenergic receptor beta = Adrenergic receptor beta (Rattus norvegicus, UniProt P18090+P10608+P26255); assay: Inhibitory activity by measuring its ability to displace [125I]pindolol from beta-adrenergic receptor in rat brain; assay type: tissue-based
[10] = Inhibitory activity by measuring its ability to displace [3H]glycine from glycine receptor in rat brain; assay type: tissue-based
Glutamate NMDA receptor = assay: Inhibitory activity by measuring its ability to displace [3H]-MK-801 from glutamate(NMDA) receptor in rat brain; assay type: tissue-based
[11] = Tested for inhibitory activity by measuring its ability to displace [3H]AMPA from glutamate (non-NMDA) receptor in rat brain; assay type: tissue-based
[12] = Inhibitory activity by measuring its ability to displace [3H]spiperone from dopamine or serotonin 5-HT-1 receptors in rat brain; assay type: tissue-based
Translocator protein = Translocator protein (Rattus norvegicus, UniProt P16257); assay: Binding affinity against mitochondrial DBI complex (peripheral benzodiazepine receptor) using primary cultures of glial cells
Outline: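 Glia from cerebella of 8-day-old Sprague–Dawley rat pups, trypsin-dissociated and grown 14 days (~95% astroglia). Cells lysed in 50 mM Hepes pH 7.4, 4 μg protein per tube. Incubated with [3H]4'-chlorodiazepam and competitor for 90 min at 4 °C, then filtered. Nonspecific binding defined with 10 μM 4'-chlorodiazepam. Triplicate competition curves; IC50 by nonlinear regression, converted to Ki (Bylund–Yamamura).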

[13] = biological target: Adrenergic receptor alpha; assay: Displacement of [3H]clonidine from alpha-adrenergic receptor in rat brain; assay type: tissue-based
Opioid receptor = Opioid receptor (Rattus norvegicus, UniProt P33533+P34975+P33535); assay: Inhibition of [3H]naxolone binding to opiate receptors in rat brain; assay type: tissue-based
[14] = biological target: Serotonin 2 (5-HT2) receptor (Rattus norvegicus); assay: Inhibitory activity by measuring its ability to displace [3H]ketanserin from serotonin receptor in rat brain
[15] = biological target: Sigma receptor (Rattus norvegicus); assay: Tested for inhibitory activity by measuring its ability to displace [3H]3-PPP from sigma receptor in rat brain
Rattus norvegicus [16] = assay: Tested for antineophobic activity using the elevated plus maze test administered at 59 umol/kg perorally in rats; assay type: functional

Sequence of Translocator protein (P16257 whole entry, looked up): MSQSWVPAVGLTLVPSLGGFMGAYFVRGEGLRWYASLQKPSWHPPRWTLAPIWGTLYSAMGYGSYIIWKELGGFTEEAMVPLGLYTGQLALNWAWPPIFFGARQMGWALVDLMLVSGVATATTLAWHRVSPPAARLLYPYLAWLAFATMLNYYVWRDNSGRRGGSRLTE
Sequence of Cannabinoid receptor 1 (P20272 whole entry): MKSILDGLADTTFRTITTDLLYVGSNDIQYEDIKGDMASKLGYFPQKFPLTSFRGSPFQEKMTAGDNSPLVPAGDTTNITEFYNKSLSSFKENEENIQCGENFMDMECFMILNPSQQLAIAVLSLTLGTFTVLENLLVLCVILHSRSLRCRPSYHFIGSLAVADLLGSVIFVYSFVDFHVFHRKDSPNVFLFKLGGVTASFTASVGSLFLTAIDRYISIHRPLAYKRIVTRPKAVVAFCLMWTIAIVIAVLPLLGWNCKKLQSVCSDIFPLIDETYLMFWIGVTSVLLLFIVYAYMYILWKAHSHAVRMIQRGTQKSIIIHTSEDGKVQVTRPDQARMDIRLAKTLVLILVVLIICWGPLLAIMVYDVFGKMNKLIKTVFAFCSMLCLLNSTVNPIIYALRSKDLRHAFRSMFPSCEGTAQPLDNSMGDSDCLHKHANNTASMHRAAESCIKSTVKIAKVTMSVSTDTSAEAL

Row | IC50 (Cannabinoid receptor 1) [nM] | IC50 [1] [nM] | IC50 [2] [nM] | IC50 [3] [nM] | IC50 [4] [nM] | IC50 [5] [nM] | IC50 [7] [nM] | IC50 [8] [nM] | IC50 [9] [nM] | IC50 (Adrenergic receptor beta) [nM] | IC50 [10] [nM] | IC50 (Glutamate NMDA receptor) [nM] | IC50 [11] [nM] | IC50 [12] [nM] | Ki (Translocator protein) [nM] | IC50 [13] [nM] | IC50 (Opioid receptor) [nM] | IC50 [14] [nM] | IC50 [15] [nM] | SMILES | other results
1 | > 1000 | > 1000 | > 1000 | > 1000 | > 1000 | > 1000 | > 1000 | > 1000 | > 1000 | > 1000 | > 1000 | > 1000 | > 1000 | > 1000 | 200 | – | – | – | – | CCCN(CCC)C(=O)Cc1cn(Cc2ccc(Br)cc2)c2ccccc12 | No. of entries (Rattus norvegicus [6]): 0.6; Time (Rattus norvegicus [6]): 1%
2 | > 1000 | > 1000 | > 1000 | > 1000 | > 1000 | > 1000 | > 1000 | > 1000 | – | > 1000 | > 1000 | > 1000 | > 1000 | > 1000 | – | > 1000 | > 1000 | > 1000 | > 1000 | CCCCCCCCCCCCCCCCCCNC(=O)Cc1c(-c2ccccc2)[nH]c2ccccc12 | –
3 | > 1000 | > 1000 | > 1000 | > 1000 | > 1000 | > 1000 | > 1000 | > 1000 | > 1000 | > 1000 | > 1000 | > 1000 | > 1000 | > 1000 | 340 | – | > 1000 | > 1000 | > 1000 | CCCN(CCC)C(=O)Cc1c(-c2ccc(Cl)cc2)n(C)c2ccccc12 | –
4 | > 1000 | > 1000 | > 1000 | > 1000 | > 1000 | > 1000 | > 1000 | > 1000 | > 1000 | > 1000 | > 1000 | > 1000 | > 1000 | > 1000 | 216 | – | > 1000 | > 1000 | > 1000 | CCCN(CCC)C(=O)Cc1c(-c2ccc(I)cc2)[nH]c2ccccc12 | –
5 | > 1000 | > 1000 | > 1000 | > 1000 | > 1000 | > 1000 | > 1000 | > 1000 | > 1000 | > 1000 | > 1000 | > 1000 | > 1000 | > 1000 | 400 | – | > 1000 | > 1000 | > 1000 | CCCN(CCC)C(=O)/C=C/c1c(-c2ccc(Cl)cc2)[nH]c2ccccc12 | –
6 | > 1000 | > 1000 | > 1000 | > 1000 | > 1000 | > 1000 | > 1000 | > 1000 | – | > 1000 | > 1000 | > 1000 | > 1000 | > 1000 | 200 | > 1000 | – | – | – | CCCCCCN(CCCCCC)CCc1c(-c2ccc(F)cc2)[nH]c2ccccc12 | No. of entries (Rattus norvegicus [16]): 2; Time (Rattus norvegicus [16]): 4.1%
7 | > 1000 | > 1000 | > 1000 | > 1000 | > 1000 | > 1000 | > 1000 | > 1000 | > 1000 | > 1000 | > 1000 | > 1000 | > 1000 | > 1000 | > 1000 | – | > 1000 | > 1000 | > 1000 | CCCCCCCCCCNC(=O)Cc1c(-c2ccccc2)[nH]c2ccccc12 | –
8 | > 1000 | > 1000 | > 1000 | > 1000 | > 1000 | > 1000 | > 1000 | > 1000 | – | > 1000 | > 1000 | > 1000 | > 1000 | > 1000 | 7.7 | > 1000 | – | – | – | CCCCCCN(CCCCCC)C(=O)Cc1c2n(c3ccccc13)Cc1ccccc1-2 | No. of entries (Rattus norvegicus [6]): 2; Time (Rattus norvegicus [6]): 6.4%
9 | > 1000 | > 1000 | > 1000 | > 1000 | > 1000 | > 1000 | > 1000 | > 1000 | – | > 1000 | > 1000 | > 1000 | > 1000 | > 1000 | 20 | > 1000 | > 1000 | > 1000 | > 1000 | CCCN(CCC)C(=O)Cc1c2n(c3ccccc13)Cc1ccccc1-2 | –
10 | > 1000 | > 1000 | > 1000 | > 1000 | > 1000 | > 1000 | > 1000 | > 1000 | > 1000 | > 1000 | > 1000 | > 1000 | > 1000 | > 1000 | 9.7 | – | > 1000 | > 1000 | > 1000 | CCCCCCN(CCCCCC)C(=O)Cc1c(-c2ccccc2)[nH]c2ccccc12 | No. of entries (Rattus norvegicus [16]): 1.6; Time (Rattus norvegicus [16]): 6.2%
11 | > 1000 | > 1000 | > 1000 | > 1000 | > 1000 | > 1000 | > 1000 | > 1000 | > 1000 | > 1000 | > 1000 | > 1000 | > 1000 | > 1000 | 15 | – | > 1000 | > 1000 | > 1000 | CCCCCN(CCCCC)C(=O)Cc1c(-c2ccc(F)cc2)[nH]c2ccccc12 | –
12 | > 1000 | > 1000 | > 1000 | > 1000 | > 1000 | > 1000 | > 1000 | > 1000 | > 1000 | > 1000 | > 1000 | > 1000 | > 1000 | > 1000 | 71 | – | > 1000 | > 1000 | > 1000 | CCCN(CCC)C(=O)CCc1c(-c2ccc(Cl)cc2)[nH]c2ccc(Cl)cc12 | –
13 | > 1000 | > 1000 | > 1000 | > 1000 | > 1000 | > 1000 | > 1000 | > 1000 | – | > 1000 | > 1000 | > 1000 | > 1000 | > 1000 | > 1000 | > 1000 | – | – | – | CCCCCCCCN(CCCCCCCC)C(=O)Cc1c(-c2ccccc2)[nH]c2ccccc12 | –
